According to ChEMBL document CHEMBL3286157, “Polyketides from the cultured lichen mycobiont of a Vietnamese Pyrenula sp” (J Nat Prod, 2014):
Activity calls are given as the source filed them. The rule behind the calls is not given here.

Legend:
[1] = (§1) Inhibition of calf thymus DNA polymerase alpha assessed as incorporation of [3H]dTTP into poly(dA)/oligo(dT)18 DNA-template primer after 60 mins; parameters: species or system Bos taurus
In short: (§2)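 Pol α from calf thymus, purified by immunoaffinity column. Rat pol β expressed in E. coli JMpβ5. Template-primer poly(dA)/oligo(dT)18 (A/T 2:1) with [3H]dTTP (43 Ci/mmol). Each enzyme (0.05 unit) was preincubated with compound for 10 min at 0 °C in 50 mM Tris-HCl pH 7.5 with 1 mM DTT, 50% glycerol and 0.1 mM EDTA. Reaction ran 60 min at 37 °C. Activity relative to no-inhibitor control; IC50 from dose-response curves.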

DNA polymerase beta = DNA polymerase beta (Rattus norvegicus, UniProt P06766); assay: (§3) Inhibition of rat recombinant DNA polymerase beta expressed in Escherichia coli JMpbeta5 cells assessed as incorporation of [3H]dTTP into poly(dA)/oligo(dT)18 DNA-template primer after 60 mins; in short: as §2
HCT-116 = assay: Cytotoxicity against human HCT116 cells assessed as inhibition of cell proliferation after 24 hrs by WST-1 assay; format: functional, cell-based; settings: HCT-116, 24 h
In short: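 HCT116 cells from ATCC, grown in McCoy's 5A with 10% FBS, penicillin and streptomycin at 37 °C under 5% CO2. Plated at 1 × 10^4 cells per well with compound at 10 and 100 μM for 24 h. Viability read by WST-1. IC50 given as mean ± SD of five independent experiments.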

Bos taurus [2] = species on record: Bos taurus; assay: Inhibition of calf thymus DNA polymerase alpha assessed as incorporation of [3H]dTTP into poly(dA)/oligo(dT)18 DNA-template primer at 100 uM after 60 mins
In short: (§4)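 Single-concentration screen at 100 μM. Compound was dissolved in DMSO and sonicated 30 s. Enzyme (0.05 unit of calf thymus pol α or E. coli-expressed rat pol β) was preincubated 10 min at 0 °C in Tris-HCl pH 7.5/DTT/glycerol/EDTA. Reaction with poly(dA)/oligo(dT)18 and [3H]dTTP ran 60 min at 37 °C. Activity given as percent of no-inhibitor control.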

[3] = target: DNA polymerase beta (Rattus norvegicus) (UniProt P06766); assay: Inhibition of rat recombinant DNA polymerase beta expressed in Escherichia coli JMpbeta5 cells assessed as incorporation of [3H]dTTP into poly(dA)/oligo(dT)18 DNA-template primer at 100 uM after 60 mins; in short: as §4
Bos taurus [4] = species on record: Bos taurus; assay: as §1; in short: as §2
[5] = target: DNA polymerase beta (Rattus norvegicus) (UniProt P06766); assay: as §3; in short: as §2

Structure (SMILES) | IC50 [1] [µM] | IC50 (DNA polymerase beta) [µM] | IC50 (HCT-116) [µM] | inhibition (Bos taurus [2]) | inhibition [3] | inhibition (Bos taurus [4]) | inhibition [5]
CC1=CC[C@H]2[C@@H]3[C@H](O)[C@@H](/C=C/C=C/C(=O)O)O[C@@H]4[C@H](C)CCO[C@@]4(C)[C@@H]3C(C)=C[C@@H]2C1 | 47.2 | 37.9 | 74.8 | Active | Active |  | 
CC[C@@H](C)[C@H]1O[C@H](/C=C/C=C/C(=O)O)[C@@H](O)[C@@]2(O)[C@@H]3CC=C(C)C[C@H]3C=C(C)[C@H]2[C@]1(C)O | > 100 | > 100 | > 100 | Active | Active |  | 
C=C1[C@@H]2C(C)=C[C@@H]3CC(C)=CC[C@H]3[C@@H]2[C@H](O)[C@@H](/C=C/C=C/C(=O)O)O[C@@H]1[C@H](C)CC | 17.3 | 19.5 | 26.1 | Active | Active | Dose-dependent effect | Dose-dependent effect
Cc1cn([C@H]2CC[C@@H](COP(=O)(O)OP(=O)(O)OP(=O)(O)O)O2)c(=O)[nH]c1=O | > 100 | 30.8 | > 100 |  |  |  | 
C=C1[C@@H]([C@H](C)CC)O[C@H](/C=C/C=C/C(=O)O)[C@@H](O)[C@H]2[C@@H]3CC=C(C)C[C@H]3C=C(C)[C@@]12O | > 100 | > 100 | > 100 | Active | Active |  | 
C[C@@]1(CO)[C@H](O)CC[C@@]2(C)[C@H]1CC[C@H]1C[C@@H]3C[C@@]12CC[C@]3(O)CO [APHIDICOLIN] | 19.6 | > 100 | 9 |  |  |  | 
CC[C@@H](C)[C@H]1O[C@]1(C)[C@@H]1C(C)=C[C@@H]2CC(C)=CC[C@H]2[C@@H]1/C=C/C=C/C=C/C(=O)O | 8.1 | 9.5 | 6.4 | Active | Active | Dose-dependent effect | Dose-dependent effect
CC1=CC[C@@H]2[C@H](C=C(C)[C@H]3[C@]4(C)OCC[C@@H](C)[C@H]4O[C@H](/C=C/C=C/C(=O)O)[C@@H](O)[C@@]23O)C1 | > 100 | > 100 | > 100 | Active | Active |  | 
